The values that follow come from ChEMBL document CHEMBL1156815, “Synthesis and opioid activity of enantiomeric N-substituted 2,3,4,4a,5,6,7,7a-octahydro-1H-benzofuro[3,2-e]isoquinolines” (J Med Chem, 2010).

Experiment [1] has as its target T1, Delta-type opioid receptor (Homo sapiens, UniProt P41143). Nature of the experiment: Displacement of [125I]OXY from human delta opioid receptor expressed in CHO cells. The experiment is classed as cell-based. A general note: Loss of bound radioactivity is the signal in a displacement assay; it reports binding, not function.
Experiment [2] addresses Sigma non-opioid intracellular receptor 1 (Rattus norvegicus, UniProt Q9R0C9). Nature of the experiment: Displacement of [3H](+)-pentazocine from sigma1 receptor in rat brain homogenate. The experiment is classed as tissue-based. An outline of the steps: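 Rat brain homogenate binding. Nonspecific binding defined with haloperidol. Means ± SEM from replicate assays.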
Experiment [3] deals with T2, Mu-type opioid receptor (Homo sapiens, UniProt P35372). Nature of the experiment: biochemical. The experiment is classed as cell-based, CHO.
Experiment [4] in a line: Displacement of [3H]di-O-tolyguanidine from sigma2 receptor in rat brain homogenate. The experiment is classed as tissue-based.
The target of experiment [5] is T3, Kappa-type opioid receptor (Homo sapiens, UniProt P41145). Nature of the experiment: biochemical. The experiment is classed as cell-based, CHO.
The target in experiment [6] is T1, Delta-type opioid receptor. The note with it: CHO.
Experiment [7] is filed under the species Homo sapiens. Nature of the experiment: Selectivity index, ratio of Ki for human delta opioid receptor to human mu opioid receptor.
The target in experiment [8] is T2, Mu-type opioid receptor. The note with it: CHO.
The target in experiment [9] is T3, Kappa-type opioid receptor. The note with it: CHO.
For another experiment, the species on record is Rattus norvegicus. Nature of the experiment: Selectivity index, ratio of Ki for rat brain sigma2 receptor to Ki for rat brain sigma1 receptor.
For experiment [10], the species on record is Homo sapiens. Nature of the experiment: Selectivity index, ratio of Ki for human kappa opioid receptor to human mu opioid receptor.
In experiment [11] the target is T1, Delta-type opioid receptor. Nature of the experiment: Binding affinity to human delta opioid receptor expressed in CHO cells. The experiment is classed as cell-based.
For experiment [12], the target named is T2, Mu-type opioid receptor. Nature of the experiment: Binding affinity to human mu opioid receptor expressed in CHO cells. The experiment is classed as cell-based.
The nature of experiment [13]: Binding affinity to sigma receptor.
In experiment [14] the target is T1, Delta-type opioid receptor. Nature of the experiment: Agonist activity at human delta opioid receptor expressed in CHO cells assessed as stimulation of [35S]GTPgammaS binding. The experiment is classed as functional, cell-based. An outline of the steps: (§1)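 [35S]GTPgammaS binding stimulation at the delta receptor, n = 3, reported with SD.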
Background: GTPγS is a poorly hydrolysed GTP analogue; its binding reports G protein activation.

Experiment [15] has as its target T3, Kappa-type opioid receptor. The conditions noted are these: CHO. This is another data set of the same source.
Experiment [16] deals with T1, Delta-type opioid receptor. Nature of the experiment: Agonist activity at human delta opioid receptor expressed in CHO cells assessed as stimulation of [35S]GTPgammaS binding relative to 500 nM SNC80. The experiment is classed as functional, cell-based. An outline of the steps: as §1
The target in experiment [17] is T2, Mu-type opioid receptor. The conditions noted are these: CHO. This is another data set of the same source.

SMILES strings stand for the structures.

T2 sequence (P35372 whole entry): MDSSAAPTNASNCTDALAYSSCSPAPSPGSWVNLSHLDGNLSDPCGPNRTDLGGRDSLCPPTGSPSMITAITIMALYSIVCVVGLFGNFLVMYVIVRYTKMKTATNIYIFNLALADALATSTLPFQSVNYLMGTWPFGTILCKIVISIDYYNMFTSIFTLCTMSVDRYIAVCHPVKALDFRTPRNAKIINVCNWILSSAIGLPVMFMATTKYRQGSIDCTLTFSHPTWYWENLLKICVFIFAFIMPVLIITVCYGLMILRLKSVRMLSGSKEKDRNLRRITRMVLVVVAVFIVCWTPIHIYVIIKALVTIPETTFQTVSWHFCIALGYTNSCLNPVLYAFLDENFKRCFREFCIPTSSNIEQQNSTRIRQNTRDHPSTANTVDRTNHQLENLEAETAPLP
T3 sequence (P41145 whole entry): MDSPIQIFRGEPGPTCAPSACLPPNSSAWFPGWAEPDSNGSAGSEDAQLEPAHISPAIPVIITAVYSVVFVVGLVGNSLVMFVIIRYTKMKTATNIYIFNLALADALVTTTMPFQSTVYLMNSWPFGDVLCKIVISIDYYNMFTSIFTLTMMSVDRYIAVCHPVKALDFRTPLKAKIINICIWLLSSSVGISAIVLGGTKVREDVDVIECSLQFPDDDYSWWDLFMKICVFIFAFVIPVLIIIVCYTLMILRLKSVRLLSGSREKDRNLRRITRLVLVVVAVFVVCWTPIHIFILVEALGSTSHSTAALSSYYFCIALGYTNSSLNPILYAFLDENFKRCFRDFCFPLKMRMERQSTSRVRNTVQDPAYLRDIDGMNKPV
T1 sequence (P41143 whole entry): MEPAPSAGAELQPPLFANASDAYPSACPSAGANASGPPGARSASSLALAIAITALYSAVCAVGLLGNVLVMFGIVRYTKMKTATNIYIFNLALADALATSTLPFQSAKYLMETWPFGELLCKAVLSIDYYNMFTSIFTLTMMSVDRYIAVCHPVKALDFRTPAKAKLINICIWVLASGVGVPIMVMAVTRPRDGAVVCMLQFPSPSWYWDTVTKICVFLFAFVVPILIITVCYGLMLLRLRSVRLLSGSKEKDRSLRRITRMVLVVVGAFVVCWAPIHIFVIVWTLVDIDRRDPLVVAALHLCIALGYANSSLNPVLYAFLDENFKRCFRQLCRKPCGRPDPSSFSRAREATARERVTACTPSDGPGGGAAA
Sequence of Sigma non-opioid intracellular receptor 1 (Q9R0C9 whole entry): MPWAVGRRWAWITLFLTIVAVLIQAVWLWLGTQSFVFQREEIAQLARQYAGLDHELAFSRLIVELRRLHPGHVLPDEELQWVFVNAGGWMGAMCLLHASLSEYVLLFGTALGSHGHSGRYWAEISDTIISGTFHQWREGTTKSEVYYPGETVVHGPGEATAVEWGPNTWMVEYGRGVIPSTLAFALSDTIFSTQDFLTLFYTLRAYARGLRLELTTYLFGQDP

In the case of `COc1cccc2c1O[C@H]1CCC[C@H]3CN(C)CC[C@@]231` (stereo in doubt; (+)-3a) [listing 1 of 2 here], the Ki in [1] is over 10000 nM; in experiment [2], 658 nM; at Mu-type opioid receptor [3], 7610 nM; in experiment [4], over 10000 nM; in [5], 7230 nM.

With `COc1cccc2c1O[C@H]1CCC[C@H]3CN(CC4CC4)CC[C@@]231` (stereo in doubt; (-)-3b) [listing 1 of 2 here], the Ki is 544 nM in experiment [1]; 285 nM in experiment [2]; 30 nM at Mu-type opioid receptor [3]; 3270 nM in experiment [4]; 41 nM in [5].

On to `CC(C)=CCN1CC[C@]2(C)c3cc(O)ccc3C[C@H]1[C@H]2C` [(+)-PENTAZOCINE], for which the Ki in [4] came to 1360 nM.

For the compound `CN1CC[C@]23c4cccc(O)c4O[C@H]2CCC[C@@H]3C1` (stereo in doubt; (+)-5), the Ki in experiment [1] (cho) and in experiment [5] (cho) was over 10000 nM each time.

For `CN1CC[C@]23c4cccc(O)c4O[C@H]2CCC[C@@H]3C1` (stereo in doubt; (-)-5), the Ki in experiment [1] and in experiment [5] was over 10000 nM throughout.

For the compound `COc1cccc2c1O[C@H]1CCC[C@@H]3CN(C)CC[C@@]231` (stereo in doubt; (+)-4) [listing 1 of 2 here], the Ki in experiment [1] is over 10000 nM; at Mu-type opioid receptor [3], over 10000 nM; in experiment [5] it was 1850 nM.

For `COc1cccc2c1O[C@H]1CCC[C@H]3CN(CCc4ccccc4)CC[C@@]231` (stereo in doubt; (+)-3c) [listing 1 of 2 here], the Ki in experiment [1] came to 8390 nM; in experiment [2], 278 nM; on Mu-type opioid receptor [3], 145 nM; in experiment [4], 2550 nM; in experiment [5], 1140 nM.

Take `COc1cccc2c1O[C@H]1CCC[C@H]3CN(C)CC[C@@]231` (stereo in doubt; (-)-3a) [listing 1 of 2 here]: the Ki is 9750 nM in experiment [1]; over 10000 nM in [2]; 236 nM on Mu-type opioid receptor [3]; 7480 nM in [4]; 3470 nM in experiment [5].

Turning to `COc1cccc2c1O[C@H]1CCC[C@H]3CN(CCc4ccccc4)CC[C@@]231` (stereo in doubt; (-)-3c) [listing 1 of 2 here], the Ki turned out to be 490 nM in experiment [1]; 560 nM in [2]; 24 nM at Mu-type opioid receptor [3]; 3270 nM in experiment [4]; 1850 nM in experiment [5].

Compound `C=CCN1CC[C@]23c4c5ccc(O)c4O[C@H]2C(=O)CC[C@@]3(O)[C@H]1C5` [NALOXONE] showed a Ki in [4] of over 10000 nM.

Consider `Oc1cccc2c1O[C@H]1CCC[C@H]3CN(CC4CC4)CC[C@@]231` (stereo in doubt; (-)-1b) [listing 1 of 2 here], for which the figures for the Ke (in [6]; at Mu-type opioid receptor [8]) were 20 nM and 0.22 nM, respectively. Also, the Ratio Ki in the experiment listed under Homo sapiens [7] was 25; in the experiment listed under Rattus norvegicus, over 25; in the experiment listed under Homo sapiens [10] it was 1.3. For the same compound, the ED50 in [9] turned out to be 2.3 nM.

For the compound `COc1cccc2c1O[C@H]1CCC[C@H]3CN(CCc4ccccc4)CC[C@@]231` (stereo in doubt; (+)-3c) [listing 2 of 2 here], the Ratio Ki was determined as 58 in the experiment filed under Homo sapiens [7], 9.2 in the experiment filed under Rattus norvegicus and 7.9 in the experiment filed under Homo sapiens [10].

`CC(C)=CCN1CC[C@@]2(C)c3cc(O)ccc3C[C@@H]1[C@@H]2C` gave a Ki in experiment [4] of 56 nM.

`C[C@@H](NC(=O)[C@@H](N)Cc1ccc(O)cc1)C(=O)NCC(=O)N(C)[C@@H](Cc1ccccc1)C(=O)NCCO` returned an ED50 in experiment [9] of 8940 nM.

Consider `CN1CC[C@]23c4cccc(O)c4O[C@H]2CCC[C@H]3C1` (stereo in doubt; (+)-1a), for which the Ki in [1] is over 10000 nM; in experiment [2], 2010 nM; in [5] it was 6900 nM.

`CN1CC[C@]23c4cccc(O)c4O[C@H]2CCC[C@H]3C1` (stereo in doubt; (-)-1a) [listing 1 of 2 here]: the inhibition constant Ki is 44 nM in experiment [1], over 10000 nM in [2], over 10000 nM in [4] and 14 nM in experiment [5].

As for `COc1cccc2c1O[C@H]1CCC[C@H]3CN(C)CC[C@@]231` (stereo in doubt; (+)-3a) [listing 2 of 2 here], the Ratio Ki in the experiment filed under Rattus norvegicus is over 15; in the experiment filed under Homo sapiens [10] it was 0.95.

Regarding `COc1cccc2c1O[C@H]1CCC[C@@H]3CN(C)CC[C@@]231` (stereo in doubt; (-)-4) [listing 1 of 2 here], the values for the Ki (in experiment [1]; at Mu-type opioid receptor [3]; in experiment [5]) were 1050 nM, 27 nM and 565 nM, respectively.

As to `Oc1cccc2c1O[C@H]1CCC[C@H]3CN(CC4CC4)CC[C@@]231` (stereo in doubt; (+)-1b) [listing 1 of 2 here], the Ki in experiment [1] was over 10000 nM; in experiment [2], 201 nM; at Mu-type opioid receptor [3], 1330 nM; in experiment [4] it was 1030 nM; in [5] it was 699 nM.

Take `Oc1cccc2c1O[C@H]1CCC[C@H]3CN(CCc4ccccc4)CC[C@@]231` (stereo in doubt; (+)-1c) [listing 1 of 2 here]: the Ki was found to be 5000 nM in experiment [1]; 131 nM in experiment [2]; 275 nM at Mu-type opioid receptor [3]; 263 nM in experiment [4]; 1240 nM in experiment [5].

On to `Oc1cccc2c1O[C@H]1CCC[C@H]3CN(CC4CC4)CC[C@@]231` (stereo in doubt; (-)-1b) [listing 2 of 2 here], for which the Ki was 2 nM in experiment [1]; 399 nM in [2]; 0.08 nM at Mu-type opioid receptor [3]; over 10000 nM in experiment [4]; 0.1 nM in experiment [5]. In addition, the results for the Kd (in [11]; on Mu-type opioid receptor [12]) were 20 nM and 0.22 nM, respectively.

As for `Oc1cccc2c1O[C@H]1CCC[C@H]3CN(CCc4ccccc4)CC[C@@]231` (stereo in doubt; (+)-1c) [listing 2 of 2 here], the Ratio Ki was 18 in the experiment listed under Homo sapiens [7], 2 in the experiment listed under Rattus norvegicus and 4.5 in the experiment filed under Homo sapiens [10].

As to `Oc1cccc2c1O[C@H]1CCC[C@H]3CN(CCc4ccccc4)CC[C@@]231` (stereo in doubt; (-)-1c) [listing 1 of 2 here], the Ki in experiment [1] turned out to be 6 nM; in [2], 239 nM; at Mu-type opioid receptor [3], 0.3 nM; in experiment [4], 5380 nM; in experiment [5], 15 nM.

On to `Oc1cccc2c1O[C@H]1CCC[C@H]3CN(CC4CC4)CC[C@@]231` (stereo in doubt; (+)-1b) [listing 2 of 2 here], for which the Ratio Ki in the experiment listed under Rattus norvegicus was determined as 5.1; in the experiment listed under Homo sapiens [10] it was 0.53.

`COc1cccc2c1O[C@H]1CCC[C@H]3CN(CC4CC4)CC[C@@]231` (stereo in doubt; (+)-3b) [listing 1 of 2 here]: the Ki was over 10000 nM in [1]; 62 nM in experiment [2]; over 10000 nM at Mu-type opioid receptor [3]; 4370 nM in experiment [4]; over 10000 nM in experiment [5].

Take `COc1cccc2c1O[C@H]1CCC[C@H]3CN(C)CC[C@@]231` (stereo in doubt; (-)-3a) [listing 2 of 2 here]: the Ratio Ki is 41 in the experiment filed under Homo sapiens [7], under 0.7 in the experiment listed under Rattus norvegicus and 15 in the experiment filed under Homo sapiens [10].

In experiment [13], `Oc1cccc2c1O[C@H]1CCC[C@H]3CN(CC4CC4)CC[C@@]231` (racemic) registered a Ki of 21 nM.

Regarding `COc1cccc2c1O[C@H]1CCC[C@H]3CN(CCc4ccccc4)CC[C@@]231` (stereo in doubt; (-)-3c) [listing 2 of 2 here], the results for the Ratio Ki in the experiment listed under Homo sapiens [7], in the experiment listed under Rattus norvegicus and in the experiment filed under Homo sapiens [10] were 20, 5.8 and 77, respectively.

In the case of `COc1cccc2c1O[C@H]1CCC[C@H]3CN(CC4CC4)CC[C@@]231` (stereo in doubt; (-)-3b) [listing 2 of 2 here], the Ratio Ki in the experiment listed under Homo sapiens [7] was 18; in the experiment listed under Rattus norvegicus, 11; in the experiment listed under Homo sapiens [10] it was 1.4.

For the compound `COc1cccc2c1O[C@H]1CCC[C@@H]3CN(C)CC[C@@]231` (stereo in doubt; (+)-4) [listing 2 of 2 here], in the experiment filed under Homo sapiens [10], the Ratio Ki is under 0.19.

As to `COc1cccc2c1O[C@H]1CCC[C@@H]3CN(C)CC[C@@]231` (stereo in doubt; (-)-4) [listing 2 of 2 here], the Ratio Ki in the experiment listed under Homo sapiens [7] worked out at 39; in the experiment listed under Homo sapiens [10] it was 21.

For the compound `Oc1cccc2c1O[C@H]1CCC[C@H]3CN(CCc4ccccc4)CC[C@@]231` (stereo in doubt; (-)-1c) [listing 2 of 2 here], the Ratio Ki in the experiment listed under Homo sapiens [7] stood at 20; in the experiment filed under Rattus norvegicus it was 23; in the experiment filed under Homo sapiens [10], 50. Besides, the ED50 came out at 148 nM in experiment [14] and 10 nM at Mu-type opioid receptor [17]. The compound also showed a Ke in experiment [15] of 130 nM. The Emax in [16] worked out at 64%.

In [15], `CN1CC[C@]23c4cccc(O)c4O[C@H]2CCC[C@H]3C1` (stereo in doubt; (-)-1a) [listing 2 of 2 here] came in with a Ke of 80 nM. Further, on Mu-type opioid receptor [17], the ED50 amounted to 19 nM.

Regarding `COc1cccc2c1O[C@H]1CCC[C@H]3CN(CC4CC4)CC[C@@]231` (stereo in doubt; (+)-3b) [listing 2 of 2 here], in the experiment listed under Rattus norvegicus, the Ratio Ki amounted to 71.

The term Ki denotes the dissociation constant of the complex between target and ligand, obtained from inhibition or displacement. One may read the Kd as the free concentration of one partner at which half of the binding sites on the other are occupied at equilibrium, for simple one-to-one binding. Read a high Kd as weaker binding. A word on the Emax: it is the maximal effect, on the per cent scale that the assay sets.
